Experimental data reported in ChEMBL document CHEMBL3868642, “Discovery of novel curcumin derivatives targeting xanthine oxidase and urate transporter 1 as anti-hyperuricemic agents” (Bioorg Med Chem, 2017).
Calls of active or inactive are those of the source. No cut-off for these calls is given here.

Experiments:
[1] = biological target: Xanthine dehydrogenase/oxidase (Homo sapiens, UniProt P47989); assay: Inhibition of xanthine oxidase (unknown origin) assessed as reduction in uric acid formation preincubated for 5 mins followed by addition of xanthine substrate measured every minute up to 8 mins
Mus musculus [2] = assay: Uricosuric activity in potassium oxonate-induced Kun Ming mouse model of hyperuricemia assessed as increase in uric acid excretion in urine at 10 mg/kg qd administered 1 hr post potassium oxonate-challenge for 7 days via oral gavage measured up to 24 hrs post last dose by phosphotungstic acid method relative to vehicle-treated control; assay type: functional
Mus musculus [3] = assay: Antihyperuricemic activity in fasted Kun Ming mouse assessed as inhibition of potassium oxonate-induced uric acid level in serum at 10 mg/kg qd administered 1 hr post potassium oxonate-challenge for 7 days via oral gavage measured 1 hr post last dose by phosphotungstic acid method relative to vehicle-treated control; assay type: functional
[4] = biological target: T1, Solute carrier family 22 member 12 (Homo sapiens, UniProt Q96S37); assay: Inhibition of URAT1 (unknown origin) expressed in HEK293 cells assessed as inhibition of [14C]-uric acid uptake at 100 uM preincubated for 30 mins followed by [14C]-uric acid addition by liquid scintillation counting analysis relative to control; assay type: cell-based
T1 sequence (Q96S37 whole entry): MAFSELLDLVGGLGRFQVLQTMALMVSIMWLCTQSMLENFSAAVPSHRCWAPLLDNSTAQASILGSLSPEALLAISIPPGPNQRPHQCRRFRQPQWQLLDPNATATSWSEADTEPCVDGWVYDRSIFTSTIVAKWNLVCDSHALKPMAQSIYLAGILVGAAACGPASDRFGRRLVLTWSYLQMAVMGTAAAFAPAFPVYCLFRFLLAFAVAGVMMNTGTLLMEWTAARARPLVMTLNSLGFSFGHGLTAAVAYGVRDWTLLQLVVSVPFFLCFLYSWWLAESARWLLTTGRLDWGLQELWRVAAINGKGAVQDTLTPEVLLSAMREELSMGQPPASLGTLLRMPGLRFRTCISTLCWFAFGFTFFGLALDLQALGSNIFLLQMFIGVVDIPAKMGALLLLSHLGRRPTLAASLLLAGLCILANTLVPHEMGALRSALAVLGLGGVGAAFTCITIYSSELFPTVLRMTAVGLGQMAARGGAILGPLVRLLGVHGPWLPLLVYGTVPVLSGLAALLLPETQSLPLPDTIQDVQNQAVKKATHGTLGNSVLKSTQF

Mus musculus [5] = assay: In vivo inhibition of potassium oxonate-induced hepatic XOD activity in Kun Ming mouse model of hyperuricemia at 10 mg/ kg, po qd administered 1 hr post potassium oxonate-challenge for 7 consecutive days via oral gavage relative to control; assay type: functional
Mus musculus [6] = assay: Antihyperuricemic activity in potassium oxonate-induced Kun Ming mouse model of hyperuricemia assessed as oxonate-induced hepatic XOD activity at 10 mg/ kg, po qd administered 1 hr post potassium oxonate-challenge for 7 consecutive days via oral gavage relative to oxonate-treated control; assay type: functional
Mus musculus [7] = assay: Antihyperuricemic activity in potassium oxonate-induced Kun Ming mouse model of hyperuricemia assessed as reduction in hepatic uric acid level at 10 mg/kg, po qd administered via oral gavage 1 hr post potassium oxonate-challenge for 7 consecutive days by phosphotungstic acid method; assay type: functional, organism-based
Outline: (§1)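 Male Kun-Ming mice, 18–22 g, acclimatised one week, food withdrawn 1 h before dosing. Once-daily oral gavage of oxonate 250 mg/kg or 0.5% CMC-Na at 8:00, then test agent in 0.5% CMC-Na at 9:00, for seven days. 24 h urine collected from day six in metabolic cages. Serum taken 1 h after final dose, liver tissue removed. Uric acid measured by phosphotungstic acid method. n = 8.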

Mus musculus [8] = assay: Antihyperuricemic activity in potassium oxonate-induced Kun Ming mouse model of hyperuricemia assessed as reduction in uric acid level in serum at 10 mg/kg, po qd administered via oral gavage 1 hr post potassium oxonate-challenge for 7 consecutive days by phosphotungstic acid method; assay type: functional, organism-based; outline: as §1
Mus musculus [9] = assay: Antihyperuricemic activity in potassium oxonate-induced Kun Ming mouse model of hyperuricemia assessed as uricosuric activity by measuring increase in urinary uric acid excretion at 10 mg/kg, po qd administered via oral gavage 1 hr post potassium oxonate-challenge for 7 consecutive days measured up to 24 hrs post last dose by phosphotungstic acid method; assay type: functional, organism-based; outline: as §1
[10] = Decrease in potassium oxonate-induced renal URAT1 expression in Kun Ming mouse model of hyperuricemia at 10 mg/ kg, po qd administered 1 hr post potassium oxonate-challenge for 7 consecutive days via oral gavage by Western blot method relative to oxonate-treated control; assay type: functional, organism-based

Chain of Xanthine dehydrogenase/oxidase (P47989 whole entry): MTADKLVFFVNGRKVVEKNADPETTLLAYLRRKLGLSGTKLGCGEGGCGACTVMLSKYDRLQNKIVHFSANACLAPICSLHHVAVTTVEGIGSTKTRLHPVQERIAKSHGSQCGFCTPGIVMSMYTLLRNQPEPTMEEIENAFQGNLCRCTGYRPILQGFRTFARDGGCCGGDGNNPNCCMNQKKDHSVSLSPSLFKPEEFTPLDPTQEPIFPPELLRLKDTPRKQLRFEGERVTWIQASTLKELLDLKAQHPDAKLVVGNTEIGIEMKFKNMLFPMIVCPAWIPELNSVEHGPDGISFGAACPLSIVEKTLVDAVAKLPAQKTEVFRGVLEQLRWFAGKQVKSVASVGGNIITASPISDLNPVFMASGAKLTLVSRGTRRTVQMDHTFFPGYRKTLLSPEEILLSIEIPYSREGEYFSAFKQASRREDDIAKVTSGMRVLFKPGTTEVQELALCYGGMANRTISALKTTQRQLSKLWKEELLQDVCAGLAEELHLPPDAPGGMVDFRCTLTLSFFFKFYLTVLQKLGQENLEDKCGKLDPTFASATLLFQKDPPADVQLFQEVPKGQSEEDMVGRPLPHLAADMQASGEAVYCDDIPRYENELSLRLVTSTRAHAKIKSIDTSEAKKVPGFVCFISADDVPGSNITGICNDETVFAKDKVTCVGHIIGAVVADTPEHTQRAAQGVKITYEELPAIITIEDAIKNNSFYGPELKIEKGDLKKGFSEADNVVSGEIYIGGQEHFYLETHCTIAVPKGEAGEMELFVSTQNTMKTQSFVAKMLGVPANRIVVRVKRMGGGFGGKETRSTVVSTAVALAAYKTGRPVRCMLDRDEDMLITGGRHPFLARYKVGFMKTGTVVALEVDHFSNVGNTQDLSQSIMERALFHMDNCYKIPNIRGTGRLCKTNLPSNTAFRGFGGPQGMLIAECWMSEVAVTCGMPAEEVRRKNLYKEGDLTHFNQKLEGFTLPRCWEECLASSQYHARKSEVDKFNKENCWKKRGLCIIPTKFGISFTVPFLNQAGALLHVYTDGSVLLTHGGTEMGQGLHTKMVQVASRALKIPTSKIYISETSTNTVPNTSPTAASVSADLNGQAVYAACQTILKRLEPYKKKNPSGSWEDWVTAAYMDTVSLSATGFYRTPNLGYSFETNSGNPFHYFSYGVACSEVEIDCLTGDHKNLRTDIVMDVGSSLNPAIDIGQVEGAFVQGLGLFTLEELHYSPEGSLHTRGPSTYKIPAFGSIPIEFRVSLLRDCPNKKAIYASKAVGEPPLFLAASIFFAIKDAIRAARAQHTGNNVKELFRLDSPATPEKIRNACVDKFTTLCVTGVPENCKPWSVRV

Structure (SMILES)	IC50 [1]	Activity (Mus musculus [2])	inhibition in vivo at 10 mg/kg (Mus musculus [3])	inhibition at 100 µM [4]	inhibition (Mus musculus [5])	Activity (Mus musculus [6])	Activity (Mus musculus [7])	Activity (Mus musculus [8])	Activity (Mus musculus [9])	Activity [10]
COc1cc(/C=C2\CCC/C(=C\c3cccc(Br)c3)C2=O)cc(OC)c1	0.0189 µM	44.71%	47.3%	20.7%						
COc1cc(/C=C2\CCC/C(=C\c3ccc(N(C)C)cc3)C2=O)cc(OC)c1		10.74%	20.1%							
COc1cc(/C=C2\CCC/C(=C\c3cc(C(C)(C)C)c(O)c(C(C)(C)C)c3)C2=O)cc(OC)c1		19.35%	7.74%							
Oc1ncnc2[nH]ncc12 [ALLOPURINOL]		88.6%	118 to 148%		Active	43.4%	Active	Active	Active	
CCc1oc2ccccc2c1C(=O)c1cc(Br)c(O)c(Br)c1 [BENZBROMARONE]		37.58%	99.7%	42.5%		11.3%	Active	Active	Active	Active
